Reference: ChEMBL document CHEMBL1155443, “Synthesis and evaluation of alpha-halogenated analogues of 3-(acetylhydroxyamino)propylphosphonic acid (FR900098) as antimalarials” (J Med Chem, 2010)
Calls of active or inactive are those of the source. The calls are words filed in the database; no cut-off is given here.

What was measured:
Plasmodium falciparum [1] = experiment: Antiplasmodial activity against Plasmodium falciparum Ghana by micro dilution assay; type: functional, organism-based
Method in brief: (§1)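 Intraerythrocytic P. falciparum, strains GHA and K1, in a microdilution assay; tested in duplicate.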

Plasmodium berghei [2] = experiment: Antiplasmodial activity against Plasmodium berghei ANKA infected in mice (Mus musculus) assessed as mice (Mus musculus) survival at 50 mg/kg, intraperitoneal for 5 consecutive days measured on day 11 post parasitic infection; type: functional, organism-based; design: dose 50 mg/kg
Method in brief: (§2)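 P. berghei GFP ANKA acute mouse model. Drug was given intraperitoneally once daily for 5 consecutive days, alongside vehicle-treated infected controls. Mice were watched for clinical and adverse signs and euthanized for welfare if signs became very severe. Surviving animals were counted per group on days 7, 11, 14 and 25, and mean survival time was calculated.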

Plasmodium berghei [3] = experiment: Antiplasmodial activity against Plasmodium berghei ANKA infected in mice (Mus musculus) assessed as suppression of parasitaemia at 50 mg/kg, intraperitoneal for 5 consecutive days measured on day 4 post parasitic infection; type: functional; settings: ip, 96 h
Method in brief: (§3)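 P. berghei (GFP ANKA strain) acute mouse model; intraperitoneal dosing for 5 consecutive days (test compounds 50 mg/kg, chloroquine reference 10 mg/kg). Parasitaemia measured by flow cytometry (10 μL blood in 2000 μL PBS) on days 4, 7 and 14 in survivors, expressed as % reduction versus vehicle-treated infected controls. Survivors counted on days 7, 11, 14 and 25; mean survival time calculated.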

Plasmodium falciparum [4] = experiment: Antiplasmodial activity against Plasmodium falciparum K1 by micro dilution assay; type: functional, organism-based; method in brief: as §1
Plasmodium berghei [5] = experiment: Antiplasmodial activity against Plasmodium berghei ANKA infected in mice (Mus musculus) assessed as mean survival time at 50 mg/kg, intraperitoneal for 5 consecutive days; type: functional; method in brief: as §3
Plasmodium berghei [6] = experiment: Antiplasmodial activity against Plasmodium berghei ANKA infected in mice (Mus musculus) assessed as mice (Mus musculus) survival at 50 mg/kg, intraperitoneal for 5 consecutive days measured on day 14 post parasitic infection; type: functional, organism-based; design: dose 50 mg/kg; method in brief: as §2
Plasmodium berghei [7] = experiment: Antiplasmodial activity against Plasmodium berghei ANKA infected in mice (Mus musculus) assessed as mice (Mus musculus) survival at 50 mg/kg, intraperitoneal for 5 consecutive days measured on day 25 post parasitic infection; type: functional, organism-based; design: dose 50 mg/kg; method in brief: as §3
Plasmodium berghei [8] = experiment: Antiplasmodial activity against Plasmodium berghei ANKA infected in mice (Mus musculus) assessed as suppression of parasitaemia at 50 mg/kg, intraperitoneal for 5 consecutive days measured on day 7 post parasitic infection; type: functional; settings: ip, 168 h; method in brief: as §3
Plasmodium berghei [9] = experiment: Antiplasmodial activity against Plasmodium berghei ANKA infected in mice (Mus musculus) assessed as suppression of parasitaemia at 50 mg/kg, intraperitoneal for 5 consecutive days measured on day 14 post parasitic infection; type: functional; settings: ip, 336 h; method in brief: as §3
Plasmodium falciparum [10] = experiment: Ratio of fosmidomycin IC50 to compound IC50 for Plasmodium falciparum K1; type: functional
[11] = Dissociation constant, pKa by NMR titration assay; type: physicochemical
Method in brief: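 The ³¹P NMR chemical shift was recorded across a range of pH values and plotted against pH. Each pKa was taken as the pH at the inflection point of the titration curve, with the second pKa the value of interest.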

Plasmodium berghei [12] = experiment: Antiplasmodial activity against Plasmodium berghei ANKA infected in mice (Mus musculus) assessed as mice (Mus musculus) survival at 50 mg/kg, intraperitoneal for 5 consecutive days measured on day 7 post parasitic infection; type: functional, organism-based; design: dose 50 mg/kg; method in brief: as §3
Plasmodium berghei [13] = experiment: Antiplasmodial activity against Plasmodium berghei ANKA infected in mice (Mus musculus) assessed as suppression of parasitaemia at 10 mg/kg, intraperitoneal for 5 consecutive days measured on day 4 post parasitic infection; settings: ip, 96 h, read-out: INH
Plasmodium berghei [14] = experiment: Antiplasmodial activity against Plasmodium berghei ANKA infected in mice (Mus musculus) assessed as mice (Mus musculus) survival at 10 mg/kg, intraperitoneal for 5 consecutive days measured on day 11 post parasitic infection; type: functional, organism-based; design: dose 10 mg/kg; method in brief: as §2
Plasmodium berghei [15] = experiment: Antiplasmodial activity against Plasmodium berghei ANKA infected in mice (Mus musculus) assessed as mice (Mus musculus) survival at 10 mg/kg, intraperitoneal for 5 consecutive days measured on day 7 post parasitic infection; type: functional, organism-based; design: dose 10 mg/kg; method in brief: as §2
Plasmodium berghei [16] = experiment: Antiplasmodial activity against Plasmodium berghei ANKA infected in mice (Mus musculus) assessed as mice (Mus musculus) survival at 10 mg/kg, intraperitoneal for 5 consecutive days measured on day 14 post parasitic infection; type: functional, organism-based; design: dose 10 mg/kg; method in brief: as §2
Plasmodium berghei [17] = experiment: Antiplasmodial activity against Plasmodium berghei ANKA infected in mice (Mus musculus) assessed as mean survival time at 10 mg/kg, intraperitoneal for 5 consecutive days; type: functional; method in brief: as §3

Row | SMILES | IC50 (Plasmodium falciparum [1]) [nM] | Activity (Plasmodium berghei [2]) | inhibition in vivo at 50 mg/kg (Plasmodium berghei [3]) [%] | IC50 (Plasmodium falciparum [4]) [nM] | MST (Plasmodium berghei [5]) [days] | Activity (Plasmodium berghei [6]) | Activity (Plasmodium berghei [7]) | inhibition in vivo at 50 mg/kg (Plasmodium berghei [8]) [%] | inhibition in vivo at 50 mg/kg (Plasmodium berghei [9]) [%] | Ratio IC50 (Plasmodium falciparum [10]) | pKa [11] | Activity (Plasmodium berghei [12]) | inhibition in vivo at 10 mg/kg (Plasmodium berghei [13]) [%] | Activity (Plasmodium berghei [14]) | Activity (Plasmodium berghei [15]) | Activity (Plasmodium berghei [16]) | MST (Plasmodium berghei [17]) [days]
1 | O=CN(O)CCC(c1ccc(Cl)c(Cl)c1)P(=O)(O)O (stereo not drawn) | 600 | inactive | 46 | 160 | 7 | inactive | inactive | – | – | – | – | – | – | – | – | – | –
2 | CN(O)C(=O)CCC(F)P(=O)(O)O.N.N (racemic) | 730 | – | 85 | 310 | 11.7 | – | inactive | 42 | 41 | 5 | – | – | – | – | – | – | –
3 | CC(=O)N(O)CCC(Cl)P(=O)(O)O.N.N (racemic) | 820 | – | – | 300 | – | – | – | – | – | 5 | ≤ 6 | – | – | – | – | – | –
4 | CC(=O)N(O)CCC(F)P(=O)(O)O.N.N (racemic) | 700 | – | 88 | 290 | 15.8 | – | inactive | 62 | 32 | 5 | ≤ 6 | Active | – | – | – | – | –
5 | CCN(CC)CCCC(C)Nc1ccnc2cc(Cl)ccc12 (stereo not drawn) [CHLOROQUINE] | – | – | – | – | – | – | – | – | – | – | – | – | 100 | Active | Active | Active | 20.7
6 | O=CN(O)CCCP(=O)(O)O [FOSMIDOMYCIN] | – | – | 82 | 1730 | 11.5 | – | – | – | – | – | – | Active | – | – | – | – | –
7 | CC(=O)N(O)CCCP(=O)(O)O [FR-900098] | – | – | 93 | 420 | 10.8 | – | – | – | – | – | 7.35 | Active | – | – | – | – | –
